A selection: hits, their analogues and other compounds. The true share with any hit is near 3.5%.
MrgX1 allo act: positive allosteric modulators of MrgX1, primary screen, HEK293 cells, Fluo-4 calcium flux; 0.63% of 310,000 active; FDSS; hits give high values; Mas-related G-protein coupled receptor member X1 (Homo sapiens), Q96LB2; B-score at 10 µM;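 active = plate-corrected calcium response at least 3 library SD above typical, normal starting fluorescence, not activating the receptor alone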;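 note: compound read alongside a low EC10 to EC30 dose of BAM8-22 agonist; peak minus trough fluorescence over baseline measured at the second addition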
Target sequence (Q96LB2 whole entry, looked up): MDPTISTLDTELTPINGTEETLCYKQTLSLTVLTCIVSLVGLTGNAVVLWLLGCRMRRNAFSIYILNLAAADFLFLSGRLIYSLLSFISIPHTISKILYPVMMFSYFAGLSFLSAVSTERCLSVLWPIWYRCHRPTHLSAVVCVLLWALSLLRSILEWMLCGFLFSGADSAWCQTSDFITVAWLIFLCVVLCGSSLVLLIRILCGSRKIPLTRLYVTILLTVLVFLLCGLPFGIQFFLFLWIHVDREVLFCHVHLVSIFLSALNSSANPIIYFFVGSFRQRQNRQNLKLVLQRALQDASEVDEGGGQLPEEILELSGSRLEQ
RGS4 block: RGS4 inhibitors, primary screen, cell-based, HEK293 M3R inducible RGS4, calcium flux | Regulator of G-protein signaling 4 (Homo sapiens), P49798 | Fluo-4 calcium flux; hits give high values; triggered by carbachol at its EC20 | B-score at 10 µM | 0.45% of 310,000 active | AID 463165, 2010;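 active = B-score, a plate-corrected calcium signal, over three deviations above library mean, with baseline fluorescence within five deviations of library mean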;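 note: RGS4 expression induced by doxycycline in cells with stable M3 receptor; B-score is computed from the integrated fluorescence ratio over baseline after carbachol; higher B-score means a larger calcium signal and so more RGS4 inhibition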
Target sequence (P49798 whole entry, looked up): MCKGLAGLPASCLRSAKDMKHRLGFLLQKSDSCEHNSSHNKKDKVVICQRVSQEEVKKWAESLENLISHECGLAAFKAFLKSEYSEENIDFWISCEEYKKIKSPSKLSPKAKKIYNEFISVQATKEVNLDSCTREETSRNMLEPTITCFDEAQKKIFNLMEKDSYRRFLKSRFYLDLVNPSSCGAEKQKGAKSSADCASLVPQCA
MrgX1 antagonist: antagonists of human MrgX1 receptor, primary screen, HEK293 cells, Fluo-4 calcium flux | 1.3% of 310,000 active | B-score at 10 µM | BAM8-22 antagonism; hits give low values | AID 588676, 2011;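 active = calcium-response B-score plate-corrected more than 3 library SD below zero, starting fluorescence within 5 deviations, no agonist response on first addition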;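 note: peak minus trough fluorescence over baseline after final BAM8-22 challenge near maximal dose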
MrgX1 ag: agonists of human MrgX1 receptor, primary screen, HEK293 cells, Fluo-4 calcium flux; Mas-related G-protein coupled receptor member X1 (Homo sapiens), Q96LB2; Fluo-4 calcium fluorescence, agonist mode; hits give high values; B-score at 10 µM; 0.44% of 310,000 active; AID 588627, 2011;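 active = calcium response B-score plate-corrected fluorescence ratio at least 3 library SD, with starting fluorescence B-score inside 5 SD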
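Material: HEK293 cells stably expressing human MrgX1 receptor | Quantity: 15,000 cells per well | Times: Cells plated overnight, dye loaded 0.5 h 37 °C, 0.5 h room temperature | Measured by: Kinetic Fluo-4 NW fluorescence of intracellular calcium | Control set: Positive and negative controls per plate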
RGS4 act: RGS4 potentiators or activators, primary screen, cell-based, HEK293 M3R inducible RGS4, calcium flux. carbachol calcium flux Fluo4; hits give low values. B-score at 10 µM. 0.92% of 310,000 active. AID 463111, 2010;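 active = B-score of the integrated calcium signal more than 4 SD below the library mean, with starting fluorescence not abnormally high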;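 note: negative B-score means reduced calcium response which marks RGS4 activation or potentiation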
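Detection: kinetic calcium fluorescence imaging with Fluo4-AM dye, 2 µM / Material: HEK293 cells with stable M3R and inducible RGS4 / Schedule: recording 10 s baseline at 1 Hz, 100 s post-agonist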
MrgX1 ag confirm: MrgX1 receptor agonists, duplicate retest, confirmation, HEK293 cells, Fluo-4 calcium flux; shares compounds with MrgX1 ag; Fluo-4 calcium fluorescence, FDSS; activation, % at 10 µM; 78% of 600 active; AID 602412, 2012;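 active = calcium signal rise, corrected for plate position, at least 3 library SD high, with starting brightness within 5 such deviations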
HEK293 Ca flux: nonspecific calcium signal in parental HEK293, confirmation, counter-screen for MrgX1 antagonist project, parental HEK293 cells, Fluo-4 calcium flux; Fluo-4 calcium fluorescence, FDSS; shares compounds with MrgX1 antagonist; fluorescence ratio F(max-min)/F0 at 10 µM; 2% of 4,000 active;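 active = duplicate-averaged calcium fluorescence ratio at least three times the standard deviation of buffer wells, a nonspecific response in parental cells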
HEK293 Ca counter: calcium response in parental HEK293 cells, primary screen, counter-screen for MrgX1 allosteric activator project, cell-based, Fluo-4 calcium flux, duplicate; Fluo-4 fluorescence ratio; hits give high values; shares compounds with MrgX1 antagonist; 0.4% of 4,000 active; fluorescence ratio F(max-min)/F0 at 10 µM;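 active = calcium fluorescence ratio, averaged over duplicates, at least 3 SD of the buffer-well ratio, meaning a nonspecific response in receptor-free cells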;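 note: untransfected parental HEK293 lacking MrgX1 used as counterscreen for MrgX1 allosteric activators; fluorescence change taken during the second addition on a kinetic imager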
HEK293 Ca cntr2: calcium response in parental HEK293 cells, primary screen, counter-screen for MrgX1 agonist project, cell-based, Fluo-4 calcium flux, duplicate, agonist mode | fluorescence ratio F(max-min)/F0 at 10 µM | Fluo-4 calcium fluorescence (FDSS); hits give high values | shares compounds with MrgX1 antagonist | AID 624115, 2012 | 8.7% of 4,000 active;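 active = calcium fluorescence ratio at least three times the spread of buffer wells, meaning a non-specific response in parental cells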
* marks the source's active call; other numbers are inactive results; i = inactive; nt = no result shown.

SMILES	MrgX1 allo act	RGS4 block	MrgX1 antagonist	MrgX1 ag	RGS4 act	MrgX1 ag confirm	HEK293 Ca flux	HEK293 Ca counter	HEK293 Ca cntr2
CNC(=S)N1CCN(c2nc3ccccc3s2)CC1	i	i	i	i	i	nt	nt	nt	nt
COc1cc(CN2CCNC(=O)C2CC(=O)NC2CCCC2)cc(OC)c1 (stereo not given)	i	i	i	i	i	nt	nt	nt	nt
CC1CC(C)CN(CCCNC(=O)C2CCCN(S(=O)(=O)N3CC(C)CC(C)C3)C2)C1 (stereo not given)	i	i	i	i	i	nt	nt	nt	nt
O=C(OCc1cc2ccccc2[nH]c1=O)c1cccs1	i	i	i	38.2*	i	i	i	i	i
Clc1ccc(OCCCN2CCCC2)cc1Cl	i	i	i	i	i	nt	nt	nt	nt
CC(=O)/C(=N\Nc1ccccc1)Sc1nncn1C	i	i	i	i	i	nt	nt	nt	nt
COc1cccc(N=C2CC(C)(C)CC(=O)/C2=C(/O)c2ccccc2)c1	i	i	i	i	i	nt	nt	nt	nt
CCC(Oc1ccccc1)C(=O)NCc1ccc(S(N)(=O)=O)cc1 (stereo not given)	i	i	i	i	i	nt	nt	nt	nt
CC(NC(=O)Cn1nc(C(F)(F)F)c2c1CCC2)c1ccccc1 (stereo not given)	i	i	i	30.9*	i	133.7%*	i	i	i
Cc1ccccc1C(=O)N/N=C1/SCC(=O)N1Cc1ccccc1	i	i	i	i	i	nt	nt	nt	nt
O=C(Cc1csc(Nc2nc(=S)[nH]c3ccccc23)n1)N1CCN(c2cccc(C(F)(F)F)c2)CC1	i	i	i	i	i	nt	nt	nt	nt
CCN(CC)c1ncnc2c1[nH]c1ccccc12	i	i	i	28.1*	i	124.8%*	i	i	i
C=CCOC(=O)C1=C(C)OC(N)=C(C#N)C1c1ccccc1F (stereo not given)	i	i	i	27*	i	173.3%*	i	i	i
C[N+](C)(C)CCOC(N)=O	i	nt	i	118*	nt	546.8%*	i	i	112*
CN(C)CCOc1ccc2c(c1)Sc1ccccc1CC2=O	i	i	i	54.8*	i	i	i	i	i
O=C(Nc1nnc(-c2ccccc2)o1)c1cc(Cl)sc1Cl	i	i	i	43.1*	i	442.3%*	i	i	88.1*
COc1ccc(C(=O)NC(C)c2cnn(-c3ccccn3)c2C)o1 (stereo not given)	i	i	i	i	i	nt	nt	nt	nt
N#C/C(=C/c1ccc(C(=O)O)cc1)C(=O)Nc1ccccc1	i	i	i	i	i	nt	nt	nt	nt
COC(=O)CC1=C(C(=O)OC)C(c2ccc3c(c2Cl)OCO3)C(C#N)=C(N)O1 (stereo not given)	i	i	i	40.7*	i	171.9%*	i	i	i
OCCOCCn1c(C(CO)Nc2nc(-c3ccc(F)cc3)cs2)nc2ccccc21 (stereo not given)	i	i	i	i	i	nt	nt	nt	nt
COC(=O)CCC(=O)Nc1sc(Cc2ccccc2)c(C)c1C(N)=O	i	i	i	i	i	nt	nt	nt	nt
O=C(NC(=S)NNC(=O)c1ccccc1O)c1ccccc1	i	i	i	93.1*	i	478.5%*	i	i	85.5*

Screening results (PubChem BioAssay)
